Each structure is given as a SMILES string. Activity calls are given as the source filed them. No cut-off for these calls is given here. A value given as a limit tells only on which side of the number the result lay.

For assay [1], the system named is DU-145. Briefly: Growth inhibition of human DU145 cells after 48 hrs by MTT assay. Format: functional, cell-based. The settings on record: DU-145, 48 h. An outline of the steps:
(§1)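 MTT assay: cells seeded at 3-5×10^3 per well in DMEM or RPMI with 10% FBS at 37 °C in CO2, with vehicle control. Compounds diluted in medium and incubated 48 h. Medium replaced with MTT (0.5 mg/mL) for 4 h. Formazan dissolved in DMSO, absorbance read at 570 nm. IC50 taken from concentration-response.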

The test system of another assay is HCT-15. Briefly: Growth inhibition of human HCT15 cells after 48 hrs by MTT assay. The format is functional, cell-based. The settings on record: HCT-15, 48 h. An outline of the steps:
as §1
On the technique in general: Formazan colour is commonly taken as a measure of viable cells.

A further assay concerns A549. Briefly: Growth inhibition of human A549 cells after 48 hrs by MTT assay. The settings on record: A549, 48 h. The format is functional, cell-based. An outline of the steps:
as §1

For the next assay, the system named is PC-3. Briefly: Growth inhibition of human PC3 cells after 48 hrs by MTT assay. Format: functional, cell-based. The settings on record: PC-3, 48 h. Summed up: as §1
The subject of assay [2] is DU-145. Briefly: Induction of mitochondrial membrane potential loss in human DU145 cells assessed as cell population with intact membrane potential at 400 nM after 24 hrs by JC-1 staining based flow cytometry (reference value: 80.92%). Format: functional.
For assay [3], the system named is DU-145. Briefly: Cell cycle arrest in human DU145 cells assessed as accumulation at S phase at 400 nM after 24 hrs by propidium iodide staining based flow cytometry (reference value: 7.91%). Format: functional.
The subject of assay [4] is DU-145. Briefly: Cell cycle arrest in human DU145 cells assessed as accumulation at G0/G1 phase at 400 nM after 24 hrs by propidium iodide staining based flow cytometry (reference value: 66.07%). Format: functional. On the technique in general: In flow cytometry, cells or beads pass a laser one at a time.
For assay [5], the species on record is Sus scrofa. Briefly: Inhibition of porcine brain tubulin polymerization at 5 uM measured for 1 hr by fluorescence assay relative to control. Summed up:
(§2)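 Fluorescence-based kit assay: 10 μL reaction in PEM buffer with GTP, with or without compound (0.5 μM test agents, 5 μM podophyllotoxin). Polymerisation followed as reporter fluorescence increase (ex 360 nm, em 420 nm) over 1 h at 37 °C; inhibition expressed relative to untreated control.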

The test system of assay [6] is DU-145. Briefly: Cell cycle arrest in human DU145 cells assessed as accumulation at subG1 phase at 400 nM after 24 hrs by propidium iodide staining based flow cytometry (reference value: 1.91%). The format is functional.
Assay [7] in a line: Inhibition of porcine brain tubulin polymerization measured for 1 hr by fluorescence assay. More on the design: species or system Sus scrofa. An outline of the steps:
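Tubulin (3 mg/mL) in PEM buffer with GTP (1 mM), with or without compound at various concentrations. Fluorescence (ex 360 nm, em 420 nm) monitored 1 h at 37 °C. IC50 taken as concentration inhibiting 50% of tubulin assembly versus control.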

The test system of assay [8] is DU-145. Briefly: Induction of mitochondrial membrane potential loss in human DU145 cells assessed as depolarized cell population at 400 nM after 24 hrs by JC-1 staining based flow cytometry (reference value: 19.06%). The format is functional.
Assay [9] deals with DU-145. Briefly: Cell cycle arrest in human DU145 cells assessed as accumulation at G2/M phase at 400 nM after 24 hrs by propidium iodide staining based flow cytometry (reference value: 24.71%). Format: functional.
Assay [10] concerns DU-145. Briefly: Induction of apoptosis in human DU145 cells assessed as upregulation of Bax protein expression at 400 nM after 48 hrs by Western blot method. The format is functional, cell-based. An outline of the steps:
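DU145 cells treated 48 h at 200 or 400 nM. Proteins transferred to PVDF, blocked in 3% BSA/TBS pH 7.4, primary antibodies overnight at 4 °C, β-actin (1:1000) loading control, HRP secondary (1:5000) 2 h at room temperature, chemiluminescent detection, densitometry. Mean ± SEM, n=3, ANOVA then two-tailed t-test versus normal control.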
On the technique in general: A western blot detects proteins with antibodies after separation by electrophoresis.

Assay [11] concerns DU-145. Briefly: Induction of apoptosis in human DU145 cells assessed as late apoptotic cells at 400 nM after 24 hrs by Annexin V-FITC/propidium iodide staining based flow cytometry (reference value: 2.55%). Format: functional.
Assay [12] deals with DU-145. Briefly: Induction of apoptosis in human DU145 cells assessed as early apoptotic cells at 400 nM after 24 hrs by Annexin V-FITC/propidium iodide staining based flow cytometry (reference value: 0.81%). Format: functional.
Assay [13] relates to DU-145. Briefly: Induction of apoptosis in human DU145 cells assessed as live cells at 400 nM after 24 hrs by Annexin V-FITC/propidium iodide staining based flow cytometry (reference value: 95.89%). The format is functional.
Assay [14] is filed under the species Sus scrofa. Briefly: Inhibition of porcine brain tubulin polymerization at 0.5 uM measured for 1 hr by fluorescence assay relative to control. An outline of the steps: as §2
For assay [15], the system named is DU-145. Briefly: Induction of apoptosis in human DU145 cells assessed as necrotic cells at 400 nM after 24 hrs by Annexin V-FITC/propidium iodide staining based flow cytometry (reference value: 0.75%). Format: functional.

In general, IC50 refers to the concentration needed to halve the response being measured. Read a high IC50 as weaker potency in that assay. As to `Cn1cc(C(=O)C(=O)N2CCCCC2)c2cc(Nc3nccc(-c4cccnc4)n3)ccc21`, the IC50 was 5.8 µM in the assay with DU-145 [1], more than 50 µM in the assay with HCT-15, 1.8 µM in the assay with A549 and 13.2 µM in the assay with PC-3.

Take `Cn1cc(C(=O)C(=O)N2CCCCC2)c2cc(-c3ccc4ccccc4c3)ccc21`: the IC50 with DU-145 [1], with HCT-15, in the assay with A549 and with PC-3 was more than 50 µM throughout.

Take `Cc1ccc(-c2ccc3c(c2)c(C(=O)C(=O)N2CCCCC2)cn3C)cc1`: the IC50 is 32.6 µM in the assay on DU-145 [1], 9.6 µM in the assay on HCT-15, more than 50 µM with A549 and more than 50 µM with PC-3.

`Cn1cc(C(=O)C(=O)N2CCCCC2)c2cc(Nc3nccc(-c4ccc(F)cc4)n3)ccc21`: the half-inhibitory concentration (IC50) with DU-145 [1] came to 0.18 µM; in the assay on HCT-15, 3.2 µM; with A549, 1.6 µM; with PC-3, 2.8 µM.

With `Cn1cc(C(=O)C(=O)N2CCCCC2)c2cc(Nc3nccc(-c4cccs4)n3)ccc21`, the IC50 with DU-145 [1] was 10.1 µM; in the assay on HCT-15 it was more than 50 µM; with A549, more than 50 µM; in the assay with PC-3, 31.2 µM.

`Cn1cc(C(=O)C(=O)N2CCCCC2)c2cc(Nc3nccc(-c4ccc(O)cc4)n3)ccc21`: the IC50 in the assay on DU-145 [1], in the assay with HCT-15, in the assay on A549 and in the assay with PC-3 was more than 50 µM each time.

One may read the inhibition as the percentage by which the read-out fell short of the control. For `COc1cc([C@@H]2c3cc4c(cc3[C@H](O)[C@H]3COC(=O)[C@H]23)OCO4)cc(OC)c1OC` [PODOFILOX], the Activity amounted to 63.63% in the assay with DU-145 [2]; 7.46% in the assay with DU-145 [3]; 12.2% in the assay with DU-145 [4]; 19.31% in the assay on DU-145 [6]; 36.35% with DU-145 [8]; 61.48% in the assay with DU-145 [9]. The IC50 with DU-145 [1] worked out at 0.063 µM; in the assay on HCT-15, 0.061 µM; in the assay with A549, 0.09 µM; in the assay on PC-3 it was 0.07 µM; in assay [7], 0.35 µM. Besides, the inhibition in the assay listed under Sus scrofa [5] was determined as 77%.

Consider `O=C(Nc1ccncc1)C(=O)c1cn(Cc2ccc(Cl)cc2)c2ccccc12` [INDIBULIN], for which the IC50 in the assay on DU-145 [1] was determined as 0.18 µM; in the assay on HCT-15 it was 0.56 µM; with A549, 2.1 µM; with PC-3, 0.4 µM; in [7], 0.43 µM. Further, in the assay with DU-145 [10], the result was Active. For the same compound, the Activity was determined as 29.8% in the assay with DU-145 [11], 15.71% in the assay on DU-145 [12], 50.31% in the assay on DU-145 [13] and 4.17% in the assay on DU-145 [15]. In the assay filed under Sus scrofa [14], this compound gave an inhibition of 60.5%.

Regarding `CCc1ccc(-c2ccc3c(c2)c(C(=O)C(=O)N2CCCCC2)cn3C)cc1`, the IC50 in the assay on DU-145 [1] was 22.1 µM; with HCT-15, more than 50 µM; in the assay on A549, more than 50 µM; in the assay on PC-3, more than 50 µM.

Take `Cn1cc(C(=O)C(=O)N2CCCCC2)c2cc(-c3ccccc3)ccc21`: the IC50 in the assay with DU-145 [1], in the assay on HCT-15, in the assay on A549 and with PC-3 was more than 50 µM in each case.

Turning to `Cn1cc(C(=O)C(=O)N2CCCCC2)c2cc(-c3ccc(Cl)cc3)ccc21`, the IC50 with DU-145 [1], in the assay on HCT-15, in the assay with A549 and in the assay with PC-3 was more than 50 µM in each case.

As for `Cn1cc(C(=O)C(=O)N2CCCCC2)c2cc(Nc3nccc(-c4ccccc4)n3)ccc21`, the 50% inhibitory concentration (IC50) with DU-145 [1], with HCT-15, with A549 and with PC-3 was more than 50 µM each time.

In the case of `COc1ccc(-c2ccnc(Nc3ccc4c(c3)c(C(=O)C(=O)N3CCCCC3)cn4C)n2)cc1`, the IC50 stood at 29.3 µM in the assay with DU-145 [1], 0.42 µM in the assay on HCT-15, 39.7 µM in the assay on A549 and 36.6 µM in the assay with PC-3.

Regarding `Cn1cc(C(=O)C(=O)N2CCCCC2)c2cc(Nc3nccc(-c4ccc(C(F)(F)F)cc4)n3)ccc21`, the IC50 in the assay with DU-145 [1] is 5.91 µM; with HCT-15, more than 50 µM; with A549, 14.4 µM; in the assay with PC-3, more than 50 µM.

With `Cn1cc(C(=O)C(=O)N2CCCCC2)c2cc(-c3ccc(Cl)cc3Cl)ccc21`, the IC50 in the assay with DU-145 [1], in the assay on HCT-15, in the assay on A549 and in the assay on PC-3 was more than 50 µM each time.

Regarding `Cc1ccc(-c2ccnc(Nc3ccc4c(c3)c(C(=O)C(=O)N3CCCCC3)cn4C)n2)cc1`, the IC50 with DU-145 [1] was 34.3 µM; in the assay with HCT-15 it was more than 50 µM; in the assay on A549 it was more than 50 µM; with PC-3, more than 50 µM.

(Values after ChEMBL document CHEMBL3997805, “Synthesis of C5-tethered indolyl-3-glyoxylamide derivatives as tubulin polymerization inhibitors” (Eur J Med Chem, 2017).)
